Entries after “also recorded” stand apart in the source; their conditions may differ.
How the values were obtained:
[1] = test system: fractional exhaled nitric oxide (FeNO); conditions: patients with mild asthma, inhaled; cited from earlier work
JAK1 = conditions: cited from earlier work
[2] = type: in vivo, human
Outline: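 Open-label single-dose study in 12 healthy volunteers. Each inhaled 1 mg test compound, with 99mTc surface-associated with the powder and blended with lactose, from a capsule dry-powder inhaler (60 L/min at 4 kPa). 81mKr ventilation and 57Co transmission scans were taken before dosing. Counts were corrected for decay, background and attenuation. Lung deposition was expressed as % of emitted dose (sum of lung, oropharynx, mouthwash, stomach and exhalation filter counts). Device and capsule residue was expressed as % of loaded dose. PI (outer/inner ratio) and sC/P were normalized to 81mKr.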

[3] = Scintigraphy study: plasma PK and safety; type: in vivo, human; conditions: single 1 mg radiolabeled dose
rat model of asthma = conditions: inhalation dosing; cited from earlier work
[4] = Phase I safety: laboratory tests; type: in vivo, human
Outline: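 Healthy volunteers in single- and multiple-ascending inhaled-dose cohorts, randomized against placebo and blinded to investigator and subject. All dosed subjects were analysed. Change from baseline was assessed in vital signs, 12-lead ECG, spirometry and laboratory tests. Lab monitoring for JAK-related toxicity covered reticulocyte counts, lymphocyte subsets and fasting lipids.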

[5] = Phase I safety: adverse events, Part A; type: in vivo, human; conditions: for Related AE / Total number of participants with at least one AE / Upper respiratory tract infection / Cough / Headache: n (%)
[6] = Part B MAD, 15 mg b.i.d. (n = 6)

CN(CCC#N)C1CCN(C(=O)Cn2cc(NC(=O)c3cnn4cccnc34)c(-c3cc(Cl)ccc3OC(F)F)n2)CC1 [GDC‐0214]
fractional exhaled nitric oxide (FeNO) [1]: reduced; also recorded: dose‐dependent decreases | plasma protein binding-corrected cellular 50% inhibitory concentration of JAK1 (JAK1): 97,000 pg/mL | mean emitted dose ([2]; capsule emptying, of loaded dose, 1 mg capsule): approximately 81% | calculated mean dose deposited in the lungs ([2]; from a single capsule (1 mg)): approximately 0.41 mg | Regional airway deposition ratio, PI (penetration index) ([2]; normalized for 81mKr gas distribution, mean (CV%), listed as radiolabeled GDC‐0214): 0.76 (30.47%) | % Emitted dose, Exhaled ([2]; single inhaled 1 mg radiolabeled dose, after the breath-hold, mean): 0.74% | tolerability [3]: well tolerated | eosinophil recruitment (rat model of asthma): suppressed | changes in laboratory parameters, ECGs, or vital signs ([4]; Parts A and B): no clinically relevant changes | changes in CD4T cells, CD8T cells, or B cells ([4]; compared to placebo, GDC-0214-treated cohorts): no significant changes | changes from baseline in levels of NK cells, reticulocytes, or low-density lipoprotein cholesterol ([4]; indicators of systemic effects of JAK1 inhibition): no significant changes | AE leading to withdrawal from treatment ([5]; Part A SAD, 0.15 mg (n = 3)): 0 | Serious AE ([5]; Part A SAD, 0.15 mg (n = 3)): 0 | Total number of AEs ([5]; Part A SAD, 0.15 mg (n = 3)): 1 | Total number of deaths ([5]; Part A SAD, 0.15 mg (n = 3)): 0 | Total number of participants withdrawn from study due to an AE ([5]; Part A SAD, 0.15 mg (n = 3)): 0 | Related AE ([5]; Part A SAD, 0.15 mg (n = 3)): 0 | Total number of participants with at least one AE ([5]; Part A SAD, 0.15 mg (n = 3)): 1 (33.3%) | Upper respiratory tract infection ([5]; Part A SAD, 0.15 mg (n = 3)): 0 | AE leading to withdrawal from treatment ([5]; Part A SAD, 0.5 mg (n = 3)): 0 | Serious AE ([5]; Part A SAD, 0.5 mg (n = 3)): 0 | Total number of AEs ([5]; Part A SAD, 0.5 mg (n = 3)): 3 | Total number of deaths ([5]; Part A SAD, 0.5 mg (n = 3)): 0 | Total number of participants withdrawn from study due to an AE ([5]; Part A SAD, 0.5 mg (n = 3)): 0 | Related AE ([5]; Part A SAD, 0.5 mg (n = 3)): 0 | Total number of participants with at least one AE ([5]; Part A SAD, 0.5 mg (n = 3)): 2 (66.7%) | Upper respiratory tract infection ([5]; Part A SAD, 0.5 mg (n = 3)): 0 | AE leading to withdrawal from treatment ([5]; Part A SAD, 1.5 mg (n = 6)): 0 | Serious AE ([5]; Part A SAD, 1.5 mg (n = 6)): 0 | Total number of AEs ([5]; Part A SAD, 1.5 mg (n = 6)): 5 | Total number of deaths ([5]; Part A SAD, 1.5 mg (n = 6)): 0 | Total number of participants withdrawn from study due to an AE ([5]; Part A SAD, 1.5 mg (n = 6)): 0 | Related AE ([5]; Part A SAD, 1.5 mg (n = 6)): 1 (16.7%) | Total number of participants with at least one AE ([5]; Part A SAD, 1.5 mg (n = 6)): 3 (50.0%) | AE leading to withdrawal from treatment ([5]; Part A SAD, 5 mg (n = 6)): 0 | Serious AE ([5]; Part A SAD, 5 mg (n = 6)): 0 | Total number of AEs ([5]; Part A SAD, 5 mg (n = 6)): 2 | Total number of deaths ([5]; Part A SAD, 5 mg (n = 6)): 0 | Total number of participants withdrawn from study due to an AE ([5]; Part A SAD, 5 mg (n = 6)): 0 | Related AE ([5]; Part A SAD, 5 mg (n = 6)): 0 | Total number of participants with at least one AE ([5]; Part A SAD, 5 mg (n = 6)): 2 (33.3%) | Upper respiratory tract infection ([5]; Part A SAD, 5 mg (n = 6)): 0 | AE leading to withdrawal from treatment ([5]; Part A SAD, 15 mg (n = 6)): 0 | Serious AE ([5]; Part A SAD, 15 mg (n = 6)): 0 | Total number of AEs ([5]; Part A SAD, 15 mg (n = 6)): 4 | Total number of deaths ([5]; Part A SAD, 15 mg (n = 6)): 0 | Total number of participants withdrawn from study due to an AE ([5]; Part A SAD, 15 mg (n = 6)): 0 | Related AE ([5]; Part A SAD, 15 mg (n = 6)): 1 (16.7%) | Total number of participants with at least one AE ([5]; Part A SAD, 15 mg (n = 6)): 4 (66.7%) | Upper respiratory tract infection ([5]; Part A SAD, 15 mg (n = 6)): 0 | Total number of participants with at least one AE ([5]; Part B MAD, 1 mg q.d. 14 days (n = 6)): 6 (100%) | AE leading to withdrawal from treatment ([5]; Part B MAD, 1 mg q.d. (n = 6)): 0 | Related serious AE ([5]; Part B MAD, 1 mg q.d. (n = 6)): 0 | Serious AE ([5]; Part B MAD, 1 mg q.d. (n = 6)): 0 | Total number of AEs ([5]; Part B MAD, 1 mg q.d. (n = 6)): 6 | Total number of deaths ([5]; Part B MAD, 1 mg q.d. (n = 6)): 0 | Total number of participants withdrawn from study due to an AE ([5]; Part B MAD, 1 mg q.d. (n = 6)): 0 | Cough ([5]; Part B MAD, 1 mg q.d. (n = 6)): 0 | Headache ([5]; Part B MAD, 1 mg q.d. (n = 6)): 1 (16.7%) | Related AE ([5]; Part B MAD, 1 mg q.d. (n = 6)): 0 | Upper respiratory tract infection ([5]; Part B MAD, 1 mg q.d. (n = 6)): 2 (33.3%) | Total number of participants with at least one AE ([5]; Part B MAD, 3 mg q.d. 14 days (n = 6)): 4 (66.7%) | AE leading to withdrawal from treatment ([5]; Part B MAD, 3 mg q.d. (n = 6)): 0 | Related serious AE ([5]; Part B MAD, 3 mg q.d. (n = 6)): 0 | Serious AE ([5]; Part B MAD, 3 mg q.d. (n = 6)): 0 | Total number of AEs ([5]; Part B MAD, 3 mg q.d. (n = 6)): 11 | Total number of deaths ([5]; Part B MAD, 3 mg q.d. (n = 6)): 0 | Total number of participants withdrawn from study due to an AE ([5]; Part B MAD, 3 mg q.d. (n = 6)): 0 | Cough ([5]; Part B MAD, 3 mg q.d. (n = 6)): 1 (16.7%) | Headache ([5]; Part B MAD, 3 mg q.d. (n = 6)): 2 (33.3%) | Related AE ([5]; Part B MAD, 3 mg q.d. (n = 6)): 1 (16.7%) | Upper respiratory tract infection ([5]; Part B MAD, 3 mg q.d. (n = 6)): 3 (50.0%) | Total number of participants with at least one AE ([5]; Part B MAD, 10 mg q.d. 14 days (n = 6)): 6 (100%) | AE leading to withdrawal from treatment ([5]; Part B MAD, 10 mg q.d. (n = 6)): 0 | Related serious AE ([5]; Part B MAD, 10 mg q.d. (n = 6)): 0 | Serious AE ([5]; Part B MAD, 10 mg q.d. (n = 6)): 0 | Total number of AEs ([5]; Part B MAD, 10 mg q.d. (n = 6)): 13 | Total number of deaths ([5]; Part B MAD, 10 mg q.d. (n = 6)): 0 | Total number of participants withdrawn from study due to an AE ([5]; Part B MAD, 10 mg q.d. (n = 6)): 0 | Cough ([5]; Part B MAD, 10 mg q.d. (n = 6)): 0 | Headache ([5]; Part B MAD, 10 mg q.d. (n = 6)): 0 | Related AE ([5]; Part B MAD, 10 mg q.d. (n = 6)): 0 | Upper respiratory tract infection ([5]; Part B MAD, 10 mg q.d. (n = 6)): 2 (33.3%) | Total number of participants with at least one AE ([5]; Part B MAD, 15 mg b.i.d. 14 days (n = 6)): 4 (66.7%) | AE leading to withdrawal from treatment [5, 6]: 0 | Related serious AE [5, 6]: 0 | Serious AE [5, 6]: 0 | Total number of AEs [5, 6]: 8 | Total number of deaths [5, 6]: 0 | Total number of participants withdrawn from study due to an AE [5, 6]: 0 | Cough [5, 6]: 0 | Headache [5, 6]: 2 (33.3%) | Related AE [5, 6]: 0 | Upper respiratory tract infection [5, 6]: 0 | severity of adverse events ([5]; after single and multiple doses, all adverse events): mild or moderate | safety and tolerability ([5]; up to a single dose of 15 mg or multiple doses up to 15 mg b.i.d. for 14 days): safe and well tolerated

Reference: article PMC9099118 (Clinical and Translational Science, 2022)
